Data: article PMC4021855 (Nature chemical biology, 2013)
Blank lines part the entries; values can stand above or below the compound they belong to.

Assays:
H226 cells [1] = assay: Transwell cell migration assay; assay type: cell-based, human
Summary of the method: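 H226 cells (1×10^5 per well) placed in the top chamber of a laminin-coated (10 μg/ml) 8.0 μm polycarbonate Transwell and left to migrate for 12 h with test compound. Migrated cells fixed in 70% methanol and stained with hematoxylin. Non-migrants swabbed off; cells counted in 3 random ×20 fields.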

H226 cells [2] = assay: Matrigel invasion assay; assay type: cell-based, human
Summary of the method: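 Upper chamber of Transwell (8.0 μm pore polycarbonate) coated with Matrigel 1 mg/ml in cold serum-free medium and set 4 h at 37°C. H226 cells seeded on top; lower chamber held medium with laminin 10 μg/ml. Cells exposed to test compound for 24 h. Invaded cells fixed in 70% methanol, hematoxylin-stained, and counted in 3 random ×20 fields. Mean ± s.d.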

KRS–LR interaction [3] = target: T1, KRS–LR interaction (Homo sapiens, UniProt Q15046); assay: Yeast two-hybrid; assay type: cell-based; details: Y2H, 50 μg/ml, 6-day incubation
Summary of the method: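 Yeast EGY/SH cells co-expressing LexA–KRS and B42–LR grown in galactose medium lacking Ura, His, Trp and Leu, with compound at 50 μg/ml final. OD540 read after 6 days.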

KRS–67LR interaction = KRS–67LR interaction (Homo sapiens, UniProt Q15046); assay: In vitro pull-down and IP assays; assay type: binding
Summary of the method: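 In vitro: 37LRP radiolabelled by coupled transcription/translation, mixed with 1 μg GST–KRS plus test compound, then GST pull-down; bound 37LRP detected by autoradiography. IP: Myc-KRS-transfected H226 cells pretreated with laminin 10 μg/ml for 1 h in serum-free medium, then test compound for 4 h. Lysates or membrane/cytosol fractions then used for IP and immunoblotting.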

67LR = assay: Membranous 67LR level by immunoblotting; assay type: cell-based
MMP-2 = MMP-2 zymography; assay type: cell-based
Summary of the method: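 H226 cells treated with laminin (10 μg/ml) plus test compound for 12 h. Conditioned-medium proteins run on 10% SDS-PAGE containing 1 mg/ml gelatin. Gel incubated in reaction buffer; gelatinolytic zone of MMP-2 visualised by Coomassie Blue staining.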

WI-26 cells [4] = assay: Transwell cell migration assay; assay type: cell-based; details: read-out: IC50 for inhibition of migration of WI-26
4T1 cells = assay: 4T1 mammary fat pad breast cancer metastasis model; assay type: in vivo, mouse; details: oral, 100 and 300 mg/kg
Summary of the method: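 4×10^4 4T1 cells injected into the surgically exposed No. 2 mammary fat pad of anaesthetised 7-week-old female BALB/cAnCr mice. Primary tumours (100–150 mm³) resected on day 10. Groups of n=5 balanced by resected tumour weight. Test compound or 0.5% methyl cellulose given orally once daily from day 1 after resection. Lungs excised at day 28 post-injection, fixed in Bouin's solution, and pulmonary nodules counted.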

Tg(MMTV-PyVT) mouse = assay: Tg; assay type: in vivo; details: 100 mg/kg intraperitoneally every other day for 6 weeks
A549-RFP cells = assay: A549-RFP left ventricle injection metastasis model; assay type: in vivo, mouse; details: 100 mg/kg oral once a day
Summary of the method: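 1×10^6 stable A549-RFP cells injected into the left ventricle of anaesthetised 6-week-old female BALB/cAnCr nude mice, n=10 per group. Test compound or 0.5% methyl cellulose given orally once daily from day 1 for 130 days. RFP signal of 5 random mice imaged by IVIS weekly, weeks 4–7. Body weight taken twice weekly for 50 days; survival followed to day 130.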

KRS = KRS (Homo sapiens, UniProt Q15046); assay: KRS aminoacylation enzymatic assay; assay type: biochemical; details: 0 to 40 μM
Summary of the method: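 KRS pre-incubated with test compound (0 to 40 μM final) for 30 min at 4°C before the aminoacylation reaction. Reaction aliquots quenched and precipitated on filter plates, washed, eluted with 0.2 M NaOH, and counted on a scintillation plate reader.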

H226 cells [5] = assay: Total protein synthesis; assay type: cell-based, human
Summary of the method: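 Compound-treated H226 cells held 30 min in Met-free medium, then labelled with [³⁵S]Met for 2 h. Cells returned to complete medium for 4 h, then lysed; radioactivity measured by scintillation counting. Lys variant used Lys-free medium and [³H]Lys.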

H226 cells [6] = assay: MTT cell viability assay; assay type: cell-based, human; details: 24 h
Summary of the method: (§1)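 1×10^4 cells per well in 96-well plates; preincubated 1 h with laminin, then exposed to test compound for 24 h in serum-free medium. MTT (stock 5 mg/ml, diluted 10-fold) added for 30 min. Crystals dissolved in DMSO; absorbance read at […].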

WI-26 cells [7] = assay: MTT cell viability assay; assay type: cell-based; details: 24 h
Summary of the method: as §1

KRS1–207 = KRS1–207 (Homo sapiens, UniProt Q15046); assay: SPR binding analysis
Summary of the method: (§2)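 Proteins immobilised at 30 μg/ml in 10 mM sodium acetate pH 5.0 on a CM5 chip: His-KRS WT, 1–207 and 220–597, plus GST-37LRP. Test compound in PBS with 0.05% Tween 20 and 2% DMSO, flowed at 20 μl/min, 25°C; binding read as RU change. For GST-tagged proteins, GST-only RU subtracted. Apparent constants fitted to 1:1 binding with drifting baseline.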

37LRP = 37LRP (Homo sapiens, UniProt P08865); assay: SPR binding analysis
Summary of the method: as §2

KRS–AIMP2 = KRS–AIMP2 (Homo sapiens, UniProt Q15046); assay: Quantification of the KRS–AIMP2 interaction; assay type: binding; details: 0–100 μM
Summary of the method: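 AlphaScreen format. His-tagged KRS incubated overnight at 4°C with test compound (0–100 μM final). Ni-chelate donor beads (0.01 mg/ml final) added for 15 min. Acceptor beads (0.01 mg/ml final) and biotinylated AIMP2(1–48)–thioredoxin fusion then added for 1.5 h. Emission read at 520–620 nm, room temperature, triplicate.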

[8] = Hematological metrics and blood chemistry in ICR mice; assay type: in vivo, mouse; details: high doses
[9] = Pharmacokinetics analysis in male ICR mice; assay type: in vivo, mouse; details: 3 mg/kg
Summary of the method: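 Male ICR mice, n=4 per group, dosed at 3 mg/kg. Intravenous dosing as a solution in 40% dimethylformamide; oral dosing as a suspension in 0.5% methyl cellulose. About 50 μl orbital-vein blood drawn at 0.083 (i.v. only), 0.25, 0.5, 1, 2, 4, 8 and 24 h. Plasma stored at −70°C.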

KRS–LR interaction [10] = target: T1, KRS–LR interaction; assay: Comparison of YH16899 with BC-K01 across functional assays; details: most of the assays tested

Chain of KRS–67LR interaction (Q15046 whole entry): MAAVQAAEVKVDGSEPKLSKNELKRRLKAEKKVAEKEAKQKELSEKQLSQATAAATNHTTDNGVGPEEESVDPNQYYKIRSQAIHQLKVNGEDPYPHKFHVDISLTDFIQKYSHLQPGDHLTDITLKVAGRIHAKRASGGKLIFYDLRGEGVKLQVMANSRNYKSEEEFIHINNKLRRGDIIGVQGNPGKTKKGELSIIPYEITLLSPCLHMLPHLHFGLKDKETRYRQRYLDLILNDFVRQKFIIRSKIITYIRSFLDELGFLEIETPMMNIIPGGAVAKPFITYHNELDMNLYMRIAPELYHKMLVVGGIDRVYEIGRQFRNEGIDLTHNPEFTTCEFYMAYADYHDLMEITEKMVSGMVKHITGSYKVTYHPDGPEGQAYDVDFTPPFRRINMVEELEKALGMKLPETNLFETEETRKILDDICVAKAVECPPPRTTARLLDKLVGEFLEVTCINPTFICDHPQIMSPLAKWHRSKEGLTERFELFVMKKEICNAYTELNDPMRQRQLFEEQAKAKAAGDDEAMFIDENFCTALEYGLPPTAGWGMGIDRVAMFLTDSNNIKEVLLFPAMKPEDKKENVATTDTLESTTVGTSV
T1 sequence (Q15046 whole entry): as above
Chain of KRS–AIMP2 (Q15046 whole entry, the tested form may be a part): as the sequence (Q15046 whole entry) above
Chain of KRS–AIMP2 (Q13155 1-48 partner limits assumed): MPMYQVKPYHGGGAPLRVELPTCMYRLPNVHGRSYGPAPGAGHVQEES
Chain of KRS (Q15046 whole entry): as the sequence (Q15046 whole entry) above
Chain of KRS1–207 (Q15046 1-207): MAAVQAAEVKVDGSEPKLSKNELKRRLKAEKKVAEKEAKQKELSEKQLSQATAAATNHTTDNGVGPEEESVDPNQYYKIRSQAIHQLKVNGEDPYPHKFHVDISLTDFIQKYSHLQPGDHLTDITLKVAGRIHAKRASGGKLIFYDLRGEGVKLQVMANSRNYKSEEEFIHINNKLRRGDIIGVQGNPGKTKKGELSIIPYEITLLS

inhibition of KRS–LR interaction without affecting KRS–AIMP2 and MRS–AIMP3 pairs (KRS–LR interaction [3]): specifically inhibited | effect on binding of KRS and LR (KRS–67LR interaction): reduced the binding of the two proteins
SMILES: CCC(C(=O)O)n1c(=NC(=O)c2ccc(C)cc2)sc2ccccc21 (centres unmarked) [BC-K01, 2-(2-{[4-(methyl)benzoyl]imino}benzothiazol-3-yl)butanoic acid]
effect on cell migration (H226 cells [1]): suppressed | effect on cell invasion (H226 cells [2]): suppressed | effect on level of 67LR in the plasma membrane (67LR): decreased the level of 67LR in the plasma membrane in a concentration-dependent manner | effect on MMP-2 (MMP-2): suppressed the activity of MMP-2

SMILES: CCC(C(=O)O)n1c(=NC(=O)c2cccc(C(F)(F)F)c2)sc2cc(F)c(F)cc21 (centres unmarked) [YH16899, 2-(5,6-difluoro-2-{[3-(trifluoromethyl)benzoyl]imino}benzo[d]thiazol-3(2H)-yl)butanoic acid]
IC50 (H226 cells [1]; Homo sapiens, NCI-H226, 12 h, read-out: IC50 for inhibition of H226 migration): 8.5 ± 2.1 µM | IC50 (WI-26 cells [4]): > 50 µM | suppression of cell invasion (H226 cells [2]; H226 cells, Matrigel): approximately 85% | effect on body weight (4T1 cells): little or no effect on body weight | inhibition of tumor metastases to the lungs (4T1 cells; once a day): approximately 60% | effect on body weight (Tg(MMTV-PyVT) mouse): without affecting body weight | reduction of pulmonary nodule formation (Tg(MMTV-PyVT) mouse): approximately 70% | effect on body weight (A549-RFP cells): did not affect the body weight | survival (A549-RFP cells; followed up to 130 days): greatly enhanced survival | reduction of average radiance (photon imaging) (A549-RFP cells; up to 7 weeks): approximately 50% | effect on the catalytic activity of KRS (KRS): little or no effect | effect on cellular protein synthesis (H226 cells [5]): little or no effect | effect on cell viability (H226 cells [6]): did not affect the cell viability | effect on cell viability (WI-26 cells [7]): did not affect the cell viability | binding to KRS1–207 compared with KRS1–597 and KRS220–597 (KRS1–207): preferential binding | binding to 37LRP (37LRP): did not show significant binding | change in KRS binding affinity to AIMP2 (KRS–AIMP2): little or no change | effect on binding of KRS and LR (KRS–67LR interaction): hindered the interaction between the two proteins | effect on level of 67LR in the plasma membrane (67LR): decreased the amount of membranous 67LR | effect on MMP-2 (MMP-2): suppressed the induction of MMP-2 | side effects (hematological metrics and blood chemistry) [8]: few side effects | volume of distribution in vivo compared to BC-K01 [9]: better volume of distribution | improvement of IC50 compared to BC-K01 (KRS–LR interaction [10]): 3- to 6 fold
